MT1-MMP act inh – inhibitors of human MT1-MMP activation; 0.061% of 360,000 active; GFP/RFP ratio change, % at 20 µM; HT1080 RFP-PRO-GFP cells, GFP/RFP ratio fluorescence, overnight; percent of plate control window, DMSO zero; AID 651647;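 active means GFP/RFP ratio change of at least 30% with cell ATP level not reduced by more than half and red fluorescence within 50% of control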
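Read-out: GFP/RFP fluorescence ratio; Test system: RFP-PRO-GFP reporter HT1080 cells; Compound dosing: single-point 20 µM compound, 1% DMSO; Times: overnight compound exposure at 37 °C.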
beta cell repl – induces beta-cell replication in MIN6 cells. MIN6 cells proliferation, ATPlite luminescence, 48 h; cells starved in 0.2% serum; 100% = growth in 10% serum. proliferation, % at 10 µM. 0.29% of 330,000 active. AID 2380;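 active means compounds whose signal lies at least 3.5 SD above the mean of all wells on their plate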;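 further: 0% = DMSO-treated cells in low-serum medium and 100% = 10% serum control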
Myeloid diff 2 – myeloid differentiation induction | calls only at 10 µM | ER-HoxA9 myeloid progenitors, lysozyme-GFP differentiation, flow cytometry | 1% of 360,000 active;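 active means normalized GFP-positive differentiation at or above the plate's own cutoff, the solvent-only control mean plus 3 SD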;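 further: cells exposed to compound for four days before flow analysis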
DAGLB inh – diacylglycerol lipase beta (human) inhibition; Q8NCG7; HEK293T DAGLB membrane lysate, EnzChek fluorogenic substrate; inhibition, % at 5.17 µM; 0.059% of 340,000 active; AID 504411; in the data active means inhibition above about 34%;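 further: 0% = enzyme with vehicle and 100% = wells lacking enzyme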
CendR NRP1 mod – modulators of CendR peptide binding to human neuropilin-1; O14786; FAM-RPARPAR peptide binding to NRP-1, fluorescence polarization; 0.85% of 360,000 active; inhibition, % at 25 µM;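 active means inhibition or corrected inhibition above about 18%, plus a signal ratio from 0.5 to 1.5, limit read from the data, passing the limit was not always enough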
Target sequence (O14786 whole entry, looked up): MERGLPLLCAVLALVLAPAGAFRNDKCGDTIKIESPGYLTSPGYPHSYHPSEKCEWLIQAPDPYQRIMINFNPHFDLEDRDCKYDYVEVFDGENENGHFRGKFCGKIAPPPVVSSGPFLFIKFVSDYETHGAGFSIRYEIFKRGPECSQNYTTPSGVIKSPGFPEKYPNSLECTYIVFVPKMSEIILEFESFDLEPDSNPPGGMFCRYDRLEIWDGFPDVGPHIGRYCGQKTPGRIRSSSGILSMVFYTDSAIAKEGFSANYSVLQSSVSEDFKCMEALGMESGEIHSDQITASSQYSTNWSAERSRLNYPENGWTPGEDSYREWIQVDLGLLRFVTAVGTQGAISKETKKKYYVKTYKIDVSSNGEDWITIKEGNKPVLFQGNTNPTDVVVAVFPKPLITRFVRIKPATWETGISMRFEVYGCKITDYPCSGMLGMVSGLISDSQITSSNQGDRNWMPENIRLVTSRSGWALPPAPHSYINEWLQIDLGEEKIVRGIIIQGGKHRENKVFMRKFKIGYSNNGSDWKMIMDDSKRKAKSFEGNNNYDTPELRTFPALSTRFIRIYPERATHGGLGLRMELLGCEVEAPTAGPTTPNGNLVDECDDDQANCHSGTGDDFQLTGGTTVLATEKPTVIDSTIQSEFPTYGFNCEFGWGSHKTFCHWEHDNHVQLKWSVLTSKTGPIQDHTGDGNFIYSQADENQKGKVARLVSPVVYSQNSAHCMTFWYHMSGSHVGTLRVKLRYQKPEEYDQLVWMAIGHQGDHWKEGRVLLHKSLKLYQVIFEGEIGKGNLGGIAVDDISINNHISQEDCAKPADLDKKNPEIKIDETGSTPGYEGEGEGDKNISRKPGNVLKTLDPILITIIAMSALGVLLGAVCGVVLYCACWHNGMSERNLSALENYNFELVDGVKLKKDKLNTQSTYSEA
SENP1 inh – inhibitors of human SENP1 SUMO protease catalytic domain; Q9P0U3; recombinant SENP1 catalytic domain, CyPet-SUMO1-YPet FRET cleavage; inhibition, % at 10 µM; 0.21% of 360,000 active; AID 624204;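 active means inhibition at least 30% at 10 µM, raw YFP signal under a set limit, fluorescence ratio 0.5 to 1.5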;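 further: 0% = enzyme with DMSO and 100% = no enzyme wells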
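Test system: human SENP1 catalytic domain; medium: Tris pH 8 buffer plus EDTA, NaCl, BME, BSA, NP40, catalase; incubation: 50 min reaction at room temperature; technique: FRET, CFP and YFP emission; controls: no-enzyme low control and enzyme-plus-DMSO high control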
Myeloid diff – myeloid differentiation induction; shares compounds with Myeloid diff 2; ER-HoxA9 myeloid progenitors, GFP/Mac1 double-positive flow; calls only; 2% of 2,300 active; AID 651706;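 active means share of green or green-and-red cells above 9 and 9% in run 1 or 4 and 3% in run 2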
GFP autofluor – compound fluorescence in myeloid differentiation counter-screen. ER-HoxA9 myeloid progenitors, no estrogen, GFP autofluorescence flow cytometry; vehicle wells 0%, positive control 100%. AID 651707. shares compounds with Myeloid diff 2. 7.4% of 2,300 active. fluorescence response, % (test concentration not listed);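 active means over 5% cells positive for green fluorescent reporter, or over 2% positive for both it and APC stain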;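 further: range taken on the double positive population between DMSO and positive control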
* hit, by the source's call; i = inactive; ? = inconclusive; / = no result given; + = active, no number. A selection: hits, their analogues and other compounds. The true share with any hit is near 2.4%.

SMILES	MT1-MMP act inh	beta cell repl	Myeloid diff 2	DAGLB inh	CendR NRP1 mod	SENP1 inh	Myeloid diff	GFP autofluor
CCn1c(=O)n(CC(=O)N(C)Cc2ccccc2)c(=O)c2ccccc21	3	-1	+	1	-2	2	i	0
C=CCn1cc(/C=C/c2cc[n+](C)cc2)c2ccccc21	-277	-5	?	-35	131	-28	/	/
NC(Cc1ccc(Cl)cc1)c1csc(NC(=O)NCC2CCCCC2)n1 (stereo unspecified)	-1	/	+	/	1	-5	i	1
C[C@]12C(=O)N(c3ccc(Cl)cc3)C(=O)N1[C@@H]1c3ccccc3OC[C@@H]1[C@H]2c1ccccc1	0	-4	i	-16	13	2	/	/
CC(=O)N1CC=C2C(C#N)=C(N)C(C#N)(C#N)C(CCc3ccccc3)C2C1 (stereo unspecified)	-17	-2	+	5	-14	-43	i	0
COCCNC(=O)C1CCCN(C(=O)c2ccc(OC)c(F)c2)CC1 (stereo unspecified)	-1	/	i	/	15	1	/	/
COC(=O)c1cnc(Oc2c(Cl)cc(N)cc2Cl)cc1C(F)(F)F	0	2	i	-5	-1	2	/	/
O=C(NCCNS(=O)(=O)c1cccc(C(F)(F)F)c1)c1cc(OCC(F)(F)F)ccc1OCC(F)(F)F	0	-1	i	-3	5	2	i	0
CC1CN(S(=O)(=O)c2ccc(C(=O)Nc3ccccc3F)cc2)CC(C)O1 (stereo unspecified)	2	1	i	-1	2	-2	/	/
O=C(CNC(=O)c1ccc(=O)[nH]c1)Nc1ccc(F)c(F)c1	1	1	+	-1	8	0	i	0
Nc1nnc(CC(=O)Nc2ccccc2)s1	1	1	i	/	-14	-2	/	/
CC(=O)Nc1ccc(NC(=O)CSc2nccn2Cc2ccccc2)cc1	4	1	+	1	2	2	i	0
Cc1cccc(NC(=O)C(=O)NCCc2c[nH]c3ccccc23)c1C	6	0	i	-7	-10	0	i	0
COc1cccc(NC(=O)Nc2ccc(Cc3ccncc3)cc2)c1	-4	-1	+	0	-2	-2	i	1
O=C(COc1ccccc1)NS(=O)(=O)c1ccccc1	2	0	i	2	5	0	/	/
O=S(=O)(c1ccc(Cl)cc1)N1CN(CC2CCCO2)c2nc3ccccc3nc21 (stereo unspecified)	-8	0	i	-5	5	-4	/	/
O=C(NCCc1nc2ccccc2[nH]1)c1ccco1	3	0	i	1	-3	-1	/	/
CC(OC(=O)c1cc(O)c2ccccc2c1O)C(=O)Nc1ccc(C(N)=O)cc1 (stereo unspecified)	-5	-6	+	6	-10	-5	i	3
CC(C)OC(=O)NC(C)(C)COC(=O)Nc1cccc(Cl)c1	1	-2	i	-2	-3	-1	i	0
Cc1ccc2[nH]c(CCN(C)C)c(CN3CCOCC3)c2c1	0	-7	i	2	-1	0	i	0
CC(=O)N1CCN(c2ccc(NCc3ccc(F)cc3)cc2)CC1	4	-4	i	4	-7	4	/	/
Cc1ccc(N(C(=O)CCC(=O)Nc2cc(C)on2)C(C(=O)NC2CCCC2)c2cccs2)cc1 (stereo unspecified)	-4	1	i	5	3	0	/	/
O=C(OCc1ccccc1)N1CCC2CC1c1cc(Cl)ccc12 (stereo unspecified)	2	/	?	-2	3	0	i	0
COc1ccc(-c2cc(CNc3nc(NC(C)C)nc4cc(-c5ccccc5)sc34)on2)cc1	-32	/	?	/	17	-9	/	/
Cc1cccc(C)c1-n1nnnc1C1(C)CCC(=O)N1CC1CCCCC1 (stereo unspecified)	1	/	i	/	2	2	/	/
SMILES	MT1-MMP act inh	beta cell repl	Myeloid diff 2	DAGLB inh	CendR NRP1 mod	SENP1 inh	Myeloid diff	GFP autofluor
COCCNC(=O)C1(C)CCN(C(=O)c2nc(C)oc2C)C1 (stereo unspecified)	4	/	i	/	0	2	/	/
O=C(O/N=C/C1=C(Cl)c2ccccc2CC1)c1ccc(F)cc1	-4	3	i	0	14	4	/	/
CCCn1ncc(CN2CCC(C(=O)Nc3cccc(-c4cccc(F)c4)c3)CC2)c1C	-12	-7	+	-3	16	-1	i	0
CCc1ccc2nc(SCC(=O)N3CCCCC3)c(C#N)cc2c1	-6	1	i	-9	-1	-2	/	/
O=C1[C@H]2[C@H](ON3CCCC[C@H]23)C(=O)N1c1ccc(Cl)cc1	1	0	i	-1	4	-1	/	/
C/C(CCc1ccccc1)=N\NC(=S)NCCc1ccccc1	0	-6	i	-3	8	3	/	/
Cc1ccc(C2(C)NC(=O)N(CC(=O)N(C)CC(=O)Nc3cccc(F)c3)C2=O)cc1 (stereo unspecified)	1	-1	i	-1	6	0	/	/
Nc1c2c(=O)[nH]c(O)cc2nn1-c1ccccc1	-6	/	i	-1	18	-5	/	/
CC(C)c1nc(SCC(=O)N2CCCC2)c2c(=O)n(C)c(=O)n(C)c2n1	3	4	+	-1	1	-1	i	0
COc1ccc(N2CCN(c3ccc(N4C(=O)COCC4=O)cc3[N+](=O)[O-])CC2)cc1	11	-1	i	6	-4	1	i	0
Nc1nc2ncccn2c1-c1ccc(F)c(F)c1	4	/	i	/	2	-17	/	/
COc1ccc(N(CC(=O)NCC2CCCO2)S(=O)(=O)c2ccccc2)cc1OC (stereo unspecified)	3	0	i	0	4	4	/	/
O=C(NCCc1nnc2ccc(NCc3ccc(Cl)cc3)nn12)c1ccccc1	-64	1	i	0	11	1	/	/
Cc1ccc(/C(N)=N/OC(=O)CCCc2ccccc2)cc1	-2	3	i	-27	4	2	/	/

Assay outcomes as filed in PubChem.
